Data on two molecules can be found in ChEMBL document CHEMBL3102702, “Protein kinase and HDAC inhibitors from the endophytic fungus Epicoccum nigrum” (J Nat Prod, 2014).

One data set deals with Histone deacetylase 3 (Homo sapiens, UniProt O15379). Put plainly: Inhibition of recombinant HDAC3 (unknown origin) using Fluor-de-Lys-SIRT1 as substrate by fluorescence assay.
The target of data set [1] is Serine/threonine-protein kinase pim-1 (Homo sapiens, UniProt P11309). Nature of the data set: Inhibition of PIM1 (unknown origin).
Data set [2] addresses RAC-alpha serine/threonine-protein kinase (Homo sapiens, UniProt P31749). Nature of the data set: Inhibition of AKT1 (unknown origin).
In data set [3] the target is Serine/threonine-protein kinase N1 (Homo sapiens, UniProt Q16512). Nature of the data set: Inhibition of PRK1 (unknown origin).
The target in data set [4] is Dual specificity mitogen-activated protein kinase kinase 1 (Homo sapiens, UniProt Q02750). Put plainly: Inhibition of wild type MEK1 (unknown origin).
The target in data set [5] is Serine/threonine-protein kinase Nek6 (Homo sapiens, UniProt Q9HC98). Nature of the data set: Inhibition of NEK6 (unknown origin).
Data set [6] has as its target Hepatocyte growth factor receptor (Homo sapiens, UniProt P08581). Nature of the data set: Inhibition of wild type MET (unknown origin).
The target in data set [7] is ALK tyrosine kinase receptor (Homo sapiens, UniProt Q9UM73). Put plainly: Inhibition of ALK (unknown origin).
The target in another data set is Focal adhesion kinase 1 (Homo sapiens, UniProt Q05397). Nature of the data set: Inhibition of FAK (unknown origin).
Data set [8] addresses Insulin-like growth factor 1 receptor (Homo sapiens, UniProt P08069). Put plainly: Inhibition of IGF1R (unknown origin).
Another data set deals with Histone deacetylase 1 (Homo sapiens, UniProt Q13547). Nature of the data set: Inhibition of recombinant HDAC1 (unknown origin) using Fluor-de-Lys-SIRT1 as substrate by fluorescence assay.
Data set [9] has as its target Serine/threonine-protein kinase PLK1 (Homo sapiens, UniProt P53350). Put plainly: Inhibition of PLK1 (unknown origin).
The target in the next data set is Histone deacetylase 11 (Homo sapiens, UniProt Q96DB2). Put plainly: Inhibition of recombinant HDAC11 (unknown origin) using Fluor-de-Lys-SIRT1 as substrate by fluorescence assay.
In a further data set the target is Histone deacetylase 8 (Homo sapiens, UniProt Q9BY41). Nature of the data set: Inhibition of recombinant HDAC8 (unknown origin) using Fluor-de-Lys-HDAC8 as substrate by fluorescence assay.
Data set [10] concerns the target T1, Tyrosine-protein kinase receptor UFO (Homo sapiens, UniProt P30530).
T1 sequence (P30530 whole entry): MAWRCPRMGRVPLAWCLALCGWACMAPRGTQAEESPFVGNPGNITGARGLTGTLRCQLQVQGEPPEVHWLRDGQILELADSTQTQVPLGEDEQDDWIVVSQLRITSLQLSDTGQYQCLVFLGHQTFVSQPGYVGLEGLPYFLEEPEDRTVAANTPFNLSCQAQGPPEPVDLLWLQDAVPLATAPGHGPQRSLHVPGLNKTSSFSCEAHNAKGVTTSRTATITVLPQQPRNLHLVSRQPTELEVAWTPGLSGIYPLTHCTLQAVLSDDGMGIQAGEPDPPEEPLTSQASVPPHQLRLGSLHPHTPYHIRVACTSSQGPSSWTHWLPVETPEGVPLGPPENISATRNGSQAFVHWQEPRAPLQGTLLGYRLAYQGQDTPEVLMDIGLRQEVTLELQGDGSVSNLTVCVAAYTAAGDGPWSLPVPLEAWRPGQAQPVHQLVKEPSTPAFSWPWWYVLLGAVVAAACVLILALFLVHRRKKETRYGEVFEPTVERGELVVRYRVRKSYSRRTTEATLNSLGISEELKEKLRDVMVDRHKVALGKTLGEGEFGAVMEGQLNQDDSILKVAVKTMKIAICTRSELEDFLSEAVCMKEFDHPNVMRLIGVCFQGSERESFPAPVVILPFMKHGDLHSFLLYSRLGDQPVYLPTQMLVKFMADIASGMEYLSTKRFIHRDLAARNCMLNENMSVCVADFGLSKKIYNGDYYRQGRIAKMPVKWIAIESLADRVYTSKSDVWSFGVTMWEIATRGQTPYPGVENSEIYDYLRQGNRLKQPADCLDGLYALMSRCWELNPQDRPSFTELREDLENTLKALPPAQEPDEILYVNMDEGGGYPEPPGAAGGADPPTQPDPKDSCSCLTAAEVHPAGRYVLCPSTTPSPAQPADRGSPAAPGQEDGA
Nature of the data set: Inhibition of AXL (unknown origin).

Data set [11] has as its target Vascular endothelial growth factor receptor 2 (Homo sapiens, UniProt P35968). Put plainly: Inhibition of VEGFR2 (unknown origin).
Data set [12] deals with Polyamine deacetylase HDAC10 (Homo sapiens, UniProt Q969S8). Put plainly: Inhibition of recombinant HDAC10 (unknown origin) using Fluor-de-Lys-SIRT1 as substrate by fluorescence assay.
Data set [13] deals with T2, NUAK family SNF1-like kinase 1 (Homo sapiens, UniProt O60285).
T2 sequence (O60285 whole entry): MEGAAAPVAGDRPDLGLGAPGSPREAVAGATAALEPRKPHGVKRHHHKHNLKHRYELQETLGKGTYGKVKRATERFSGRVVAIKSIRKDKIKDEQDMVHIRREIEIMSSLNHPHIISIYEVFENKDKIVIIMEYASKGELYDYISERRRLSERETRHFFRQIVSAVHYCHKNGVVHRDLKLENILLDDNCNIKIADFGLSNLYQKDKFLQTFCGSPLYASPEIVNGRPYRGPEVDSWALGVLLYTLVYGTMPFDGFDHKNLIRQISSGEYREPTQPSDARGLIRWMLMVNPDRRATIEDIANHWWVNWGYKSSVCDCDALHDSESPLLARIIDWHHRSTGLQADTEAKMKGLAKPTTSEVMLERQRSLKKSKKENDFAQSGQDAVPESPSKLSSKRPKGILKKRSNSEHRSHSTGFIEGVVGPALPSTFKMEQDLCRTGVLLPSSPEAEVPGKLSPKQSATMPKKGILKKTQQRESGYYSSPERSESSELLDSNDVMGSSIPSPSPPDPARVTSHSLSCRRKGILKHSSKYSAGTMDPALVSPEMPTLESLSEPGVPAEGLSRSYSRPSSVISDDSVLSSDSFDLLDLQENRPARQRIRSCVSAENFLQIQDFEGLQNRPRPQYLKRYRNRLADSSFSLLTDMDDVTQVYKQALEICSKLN
Nature of the data set: Inhibition of ARK5 (unknown origin).

The test system of another data set is PBMC. Nature of the data set: Cytotoxicity against PBMC (unknown origin) assessed as growth inhibition after 48 hrs. It counts as cell-based. The method in brief:
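PBMCs isolated by a prior method, cultured in RPMI 1640 with 10% heat-inactivated FCS and 1% antibiotic–antimycotic at 37 °C, 5% CO2. Viability read after 48 h treatment, against DMSO-treated controls.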

In data set [14] the target is Protein deacetylase HDAC6 (Homo sapiens, UniProt Q9UBN7). Nature of the data set: Inhibition of recombinant HDAC6 (unknown origin) using Fluor-de-Lys-SIRT1 as substrate by fluorescence assay.
A further data set addresses Histone deacetylase. Put plainly: Inhibition of HDAC in human K562 cell extract using Fluor-de-Lys deacetylase as substrate preincubated for 45 mins measured after 15 mins by fluorescence assay. Format: protein assay.
Another data set deals with Aurora kinase B (Homo sapiens, UniProt Q96GD4). Put plainly: Inhibition of aurora-B (unknown origin).

Each structure is given as a SMILES string.

Sequence of ALK tyrosine kinase receptor (Q9UM73 whole entry): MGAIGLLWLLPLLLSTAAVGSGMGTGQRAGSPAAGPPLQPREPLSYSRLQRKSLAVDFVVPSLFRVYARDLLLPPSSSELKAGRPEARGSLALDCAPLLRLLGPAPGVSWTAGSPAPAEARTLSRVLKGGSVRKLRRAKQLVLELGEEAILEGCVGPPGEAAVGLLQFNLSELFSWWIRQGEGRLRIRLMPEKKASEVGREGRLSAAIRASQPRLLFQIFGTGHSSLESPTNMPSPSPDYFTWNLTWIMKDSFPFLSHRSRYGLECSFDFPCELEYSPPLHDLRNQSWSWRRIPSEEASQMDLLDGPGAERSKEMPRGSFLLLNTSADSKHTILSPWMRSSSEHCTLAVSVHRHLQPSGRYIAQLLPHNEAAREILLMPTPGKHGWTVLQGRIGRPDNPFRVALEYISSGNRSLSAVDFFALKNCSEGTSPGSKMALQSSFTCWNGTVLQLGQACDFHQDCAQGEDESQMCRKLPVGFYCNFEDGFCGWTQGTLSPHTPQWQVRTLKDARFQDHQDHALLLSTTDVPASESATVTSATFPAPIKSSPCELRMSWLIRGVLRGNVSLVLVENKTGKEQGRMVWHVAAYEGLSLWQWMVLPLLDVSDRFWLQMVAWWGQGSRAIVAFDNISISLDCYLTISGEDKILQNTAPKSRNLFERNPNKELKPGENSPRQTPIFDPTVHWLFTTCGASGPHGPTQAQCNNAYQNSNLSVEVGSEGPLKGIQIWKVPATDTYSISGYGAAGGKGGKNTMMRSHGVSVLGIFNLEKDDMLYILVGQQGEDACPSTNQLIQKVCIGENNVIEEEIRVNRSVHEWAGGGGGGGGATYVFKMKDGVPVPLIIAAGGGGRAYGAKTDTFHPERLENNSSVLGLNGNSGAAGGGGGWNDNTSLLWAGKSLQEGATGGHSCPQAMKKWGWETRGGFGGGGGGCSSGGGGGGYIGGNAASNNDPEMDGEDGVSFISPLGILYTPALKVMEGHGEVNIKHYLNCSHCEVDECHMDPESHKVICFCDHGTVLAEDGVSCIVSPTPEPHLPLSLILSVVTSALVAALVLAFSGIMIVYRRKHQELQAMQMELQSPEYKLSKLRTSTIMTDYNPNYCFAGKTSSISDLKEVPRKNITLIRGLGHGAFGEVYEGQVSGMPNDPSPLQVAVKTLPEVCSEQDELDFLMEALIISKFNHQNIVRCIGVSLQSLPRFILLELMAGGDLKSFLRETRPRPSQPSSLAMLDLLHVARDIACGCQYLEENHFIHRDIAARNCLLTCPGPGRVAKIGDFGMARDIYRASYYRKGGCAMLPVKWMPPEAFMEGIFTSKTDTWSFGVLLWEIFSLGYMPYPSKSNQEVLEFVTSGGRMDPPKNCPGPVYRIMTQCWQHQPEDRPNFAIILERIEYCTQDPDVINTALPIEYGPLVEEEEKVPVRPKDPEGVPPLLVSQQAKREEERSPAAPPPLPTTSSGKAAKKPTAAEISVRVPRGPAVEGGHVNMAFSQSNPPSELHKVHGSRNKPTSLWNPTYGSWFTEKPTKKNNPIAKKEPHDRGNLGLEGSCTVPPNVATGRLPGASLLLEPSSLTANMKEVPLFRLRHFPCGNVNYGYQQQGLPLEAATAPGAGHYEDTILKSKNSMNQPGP
Sequence of Polyamine deacetylase HDAC10 (Q969S8 whole entry): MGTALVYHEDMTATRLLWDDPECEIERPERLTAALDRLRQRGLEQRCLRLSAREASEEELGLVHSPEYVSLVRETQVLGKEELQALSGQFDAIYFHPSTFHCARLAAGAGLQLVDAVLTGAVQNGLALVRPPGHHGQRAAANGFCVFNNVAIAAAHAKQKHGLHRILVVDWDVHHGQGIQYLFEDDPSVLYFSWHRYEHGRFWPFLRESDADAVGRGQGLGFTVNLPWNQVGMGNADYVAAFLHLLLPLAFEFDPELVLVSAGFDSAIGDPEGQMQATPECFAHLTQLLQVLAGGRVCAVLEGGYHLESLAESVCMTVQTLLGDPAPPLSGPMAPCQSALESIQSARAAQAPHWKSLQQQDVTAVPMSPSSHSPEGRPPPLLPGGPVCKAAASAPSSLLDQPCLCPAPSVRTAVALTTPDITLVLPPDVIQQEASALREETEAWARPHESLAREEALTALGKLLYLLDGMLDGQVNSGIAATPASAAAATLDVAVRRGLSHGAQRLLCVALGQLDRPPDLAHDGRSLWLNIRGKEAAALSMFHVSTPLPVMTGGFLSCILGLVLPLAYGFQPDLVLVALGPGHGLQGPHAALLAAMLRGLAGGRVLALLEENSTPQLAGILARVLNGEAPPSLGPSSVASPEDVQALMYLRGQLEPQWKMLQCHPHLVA
Sequence of Serine/threonine-protein kinase pim-1 (P11309 whole entry): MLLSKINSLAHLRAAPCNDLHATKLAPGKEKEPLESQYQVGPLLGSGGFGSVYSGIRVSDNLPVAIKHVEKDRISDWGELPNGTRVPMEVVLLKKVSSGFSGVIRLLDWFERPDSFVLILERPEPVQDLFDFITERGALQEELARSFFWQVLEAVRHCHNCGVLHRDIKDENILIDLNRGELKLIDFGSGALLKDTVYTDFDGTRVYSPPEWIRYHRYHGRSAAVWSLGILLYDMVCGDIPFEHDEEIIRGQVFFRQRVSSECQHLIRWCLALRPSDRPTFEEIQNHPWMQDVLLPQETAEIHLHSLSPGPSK
Sequence of Protein deacetylase HDAC6 (Q9UBN7 whole entry): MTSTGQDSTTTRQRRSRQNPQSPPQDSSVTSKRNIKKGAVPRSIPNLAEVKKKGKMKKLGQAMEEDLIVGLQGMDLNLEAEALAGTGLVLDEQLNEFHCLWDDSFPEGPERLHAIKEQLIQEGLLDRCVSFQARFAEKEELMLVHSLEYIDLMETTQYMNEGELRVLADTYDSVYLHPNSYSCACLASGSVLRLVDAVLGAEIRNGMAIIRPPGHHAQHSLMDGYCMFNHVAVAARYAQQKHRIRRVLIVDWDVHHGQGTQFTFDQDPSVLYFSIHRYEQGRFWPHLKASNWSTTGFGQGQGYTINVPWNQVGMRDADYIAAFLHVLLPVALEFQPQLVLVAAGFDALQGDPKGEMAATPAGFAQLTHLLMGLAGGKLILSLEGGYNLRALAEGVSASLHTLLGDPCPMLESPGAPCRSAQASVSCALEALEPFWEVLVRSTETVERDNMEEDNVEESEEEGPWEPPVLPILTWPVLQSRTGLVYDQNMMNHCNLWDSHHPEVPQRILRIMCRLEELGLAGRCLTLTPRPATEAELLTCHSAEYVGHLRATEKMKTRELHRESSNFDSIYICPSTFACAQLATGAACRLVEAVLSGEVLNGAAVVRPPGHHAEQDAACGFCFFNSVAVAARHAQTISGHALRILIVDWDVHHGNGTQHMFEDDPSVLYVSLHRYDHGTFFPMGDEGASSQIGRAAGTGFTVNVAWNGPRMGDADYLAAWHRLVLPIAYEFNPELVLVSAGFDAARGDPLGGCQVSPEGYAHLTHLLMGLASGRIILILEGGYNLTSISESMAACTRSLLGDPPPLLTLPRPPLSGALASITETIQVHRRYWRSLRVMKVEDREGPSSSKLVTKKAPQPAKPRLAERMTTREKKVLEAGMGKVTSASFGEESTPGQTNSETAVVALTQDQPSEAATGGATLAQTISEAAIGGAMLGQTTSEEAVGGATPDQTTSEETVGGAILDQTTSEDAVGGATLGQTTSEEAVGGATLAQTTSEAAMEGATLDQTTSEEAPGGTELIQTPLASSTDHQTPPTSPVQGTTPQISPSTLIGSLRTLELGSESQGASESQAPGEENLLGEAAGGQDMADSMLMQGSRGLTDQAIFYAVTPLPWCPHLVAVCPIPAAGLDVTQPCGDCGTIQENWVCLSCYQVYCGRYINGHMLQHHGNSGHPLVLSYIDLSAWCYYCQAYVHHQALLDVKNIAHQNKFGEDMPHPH
Sequence of Aurora kinase B (Q96GD4 whole entry): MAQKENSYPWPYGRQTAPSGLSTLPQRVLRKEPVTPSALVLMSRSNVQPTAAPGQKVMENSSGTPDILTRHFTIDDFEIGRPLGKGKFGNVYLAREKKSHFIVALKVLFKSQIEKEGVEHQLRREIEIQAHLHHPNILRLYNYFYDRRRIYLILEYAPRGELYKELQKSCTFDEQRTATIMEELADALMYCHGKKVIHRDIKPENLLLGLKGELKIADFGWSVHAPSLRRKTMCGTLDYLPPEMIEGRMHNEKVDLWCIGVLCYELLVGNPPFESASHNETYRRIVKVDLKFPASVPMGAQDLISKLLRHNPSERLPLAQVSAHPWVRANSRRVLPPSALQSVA
Sequence of Serine/threonine-protein kinase N1 (Q16512 whole entry): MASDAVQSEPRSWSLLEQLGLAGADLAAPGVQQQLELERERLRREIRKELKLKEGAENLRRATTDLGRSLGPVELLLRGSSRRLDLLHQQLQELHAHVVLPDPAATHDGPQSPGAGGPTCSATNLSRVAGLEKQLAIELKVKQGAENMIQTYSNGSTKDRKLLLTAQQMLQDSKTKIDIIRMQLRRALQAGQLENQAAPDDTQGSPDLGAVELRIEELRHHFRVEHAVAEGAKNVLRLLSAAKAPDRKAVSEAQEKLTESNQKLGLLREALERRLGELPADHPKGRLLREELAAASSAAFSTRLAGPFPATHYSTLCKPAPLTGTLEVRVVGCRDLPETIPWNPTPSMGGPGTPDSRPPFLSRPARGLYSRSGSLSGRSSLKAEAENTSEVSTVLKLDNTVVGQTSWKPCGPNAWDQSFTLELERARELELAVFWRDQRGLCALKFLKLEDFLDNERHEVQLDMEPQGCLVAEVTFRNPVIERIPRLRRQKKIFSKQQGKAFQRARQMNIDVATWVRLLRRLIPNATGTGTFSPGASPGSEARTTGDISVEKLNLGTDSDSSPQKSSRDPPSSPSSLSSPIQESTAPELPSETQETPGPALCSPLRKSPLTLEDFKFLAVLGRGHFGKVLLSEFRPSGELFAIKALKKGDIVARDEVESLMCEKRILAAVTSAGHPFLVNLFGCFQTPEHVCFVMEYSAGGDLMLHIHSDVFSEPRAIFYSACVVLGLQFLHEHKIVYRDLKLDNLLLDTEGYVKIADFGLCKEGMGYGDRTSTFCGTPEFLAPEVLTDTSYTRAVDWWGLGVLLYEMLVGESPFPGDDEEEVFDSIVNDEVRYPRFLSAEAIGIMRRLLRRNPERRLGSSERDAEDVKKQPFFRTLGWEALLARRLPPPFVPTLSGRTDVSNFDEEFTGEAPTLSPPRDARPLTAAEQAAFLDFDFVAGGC

With `Cc1c(O)c(O)c(O)c(C=O)c1-c1cc2c(C=O)c(C)c(O)c(O)c2o1`, the IC50 on Histone deacetylase 3 is 6.9 µM; in data set [1], 4.44 µM; in [2] it was 4.07 µM; in [3] it was 9 µM; in data set [4], more than 30 µM; in [5], 1.85 µM. In addition, the IC50 came to 1.12 µM in [6]; 0.25 µM in data set [7]; 0.8 µM at Focal adhesion kinase 1; 0.15 µM in data set [8]; 8.8 µM on Histone deacetylase 1; 6.31 µM in [9]. Moreover, the IC50 worked out at 12.9 µM at Histone deacetylase 11; 2.1 µM on Histone deacetylase 8; 0.22 µM in [10]; 0.39 µM in [11]; 8.1 µM in [12]; 3.77 µM in [13]. Moreover, the figures for the IC50 (in data set [14]; on Histone deacetylase; on Aurora kinase B) were 6.5 µM, 14.2 µM and 7.29 µM, respectively. Further, the Activity entry in the data set with PBMC was “Non-toxic”.
`Cc1c(O)c(O)c2c(c1C=O)[C@@H]1O[C@H](O2)c2c(C)c(O)c(O)c(O)c2C1=O` (racemic): the IC50 was 12.4 µM on Histone deacetylase 3; 3.1 µM in [1]; 2.15 µM in [2]; 4.48 µM in data set [3]; more than 30 µM in data set [4]; 0.52 µM in [5]. The IC50 in data set [6] was found to be 0.58 µM; in data set [7] it was 0.18 µM; against Focal adhesion kinase 1, 0.42 µM; in data set [8], 0.07 µM; at Histone deacetylase 1, 8.6 µM; in [9] it was 3.18 µM. The IC50 on Histone deacetylase 11 is 11.7 µM; on Histone deacetylase 8 it was 1.6 µM; in data set [10], 0.16 µM; in data set [11], 0.32 µM; in [12] it was 8.4 µM; in [13], 2.51 µM. The IC50 in data set [14] turned out to be 4.6 µM; against Histone deacetylase it was 9.8 µM; at Aurora kinase B it was 2.51 µM. The Activity result with PBMC is reported as “Non-toxic”.
